# Hits are enriched below; roughly 1.9% of the tested compounds scored in any of these assays.
# STEP block: STEP (human) phosphatase inhibition | recombinant STEP, OMFP fluorogenic substrate, fluorescence | inhibition, % at 20 µM | 0.25% of 360,000 active | AID 588621;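 active means inhibition at 20 µM, scaled per plate between control wells, above about 37%, limit read from the data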
#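 System: isolated STEP enzyme; schedule: 20 min enzyme reaction at room temperature, protected from light; medium: Bis-Tris buffer pH 6.0, 2.5 mM DTT, 0.005% Tween 20; signal: fluorescence, 480/540 nm; dosing: single compound dose of 20 µM, 1% DMSO final; also added: OMFP substrate, 25 µM final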
# CSN inh: CSN deneddylation inhibition; Q92905; inhibition, % at 12.5 µM; 0.38% of 360,000 active; Purified CSN, SCF-Nedd8-OG deneddylation, fluorescence polarization;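 active means pattern-corrected inhibition above about 35%, with an unprinted fluorescence ratio check between 0.5 and 1.5, limit read from the data, passing the limit was not always enough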
#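 Material: human Csn5 produced in HEK293T cells; Input: enzyme 0.24 nM; Reagent: SCFSkp2-Nedd8OG substrate at 10 nM final; Dosing: 12.5 µM compound; Incubation: 90 min reaction at room temperature; Detection: fluorescence polarization of the substrate; Evaluation: % inhibition of substrate cleavage by Csn5; Control set: substrate-only high control, full reaction low control.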
# Scp1 inh: Scp-1 (human) phosphatase inhibition. Q9GZU7. Recombinant Scp1, phosphopeptide, malachite green phosphate absorbance. inhibition, % at 20 µM. 0.88% of 340,000 active;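 active means inhibition above about 50% at 20 µM, limit read from the data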
#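 System: SCP-1 catalytic domain; Reagent: Phospho 17-mer peptide substrate; Doses: one concentration, 20 µM, with 1.0% DMSO; Incubation: 45 min room-temperature reaction, 5 min colour, 30 min stabiliser; Signal: Phosphate-binding colour reagent, absorbance read at 630 nm.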
# DNMT1 inh: DNMT1 (human) enzyme inhibition; DNMT1 molecular beacon, Hinp1I cleavage, fluorescence; inhibition (reported as % activation of signal), % at 10 µM; P26358; 0.83% of 360,000 active; in the data active means inhibition above about 50%
# LMPTP block: LMPTP (human) inhibition; P24666; recombinant LMPTP-A, OMFP fluorogenic substrate, fluorescence intensity; inhibition, % at 20 µM; 0.22% of 360,000 active; AID 651560;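 active means compounds that cut the enzyme signal by at least half of the control window in the single-dose screen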
#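 Test system: LMPTP-A phosphatase enzyme; input: 0.625 nM LMPTP-A final; reagent: OMFP substrate, 400 µM final; compound dosing: 20 µM single dose, 3% DMSO; incubation: 50 min dark incubation at room temperature; measured by: endpoint fluorescence intensity from OMFP dephosphorylation; measure: % inhibition relative to no-enzyme and uninhibited control wells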
# SUMO1 PPI mod: modulators of human SUMO1-mediated protein-protein interactions; SUMO1 binding to a labelled peptide, TR-FRET, 1 h; P63165; inhibition, % at 20 µM; AID 602429; 0.33% of 360,000 active; in the data active means inhibition above about 37%
# Beacon interf DR: shows spectral interference in the DNMT1 beacon assay | shares compounds with DNMT1 inh | molecular beacon fluorescence, spectral interference counter-screen | IC50, µM | 200 tested, under 10 active | AID 602382; call rule not given here
# DNMT1 confirm: confirmation of human DNMT1 inhibitors | shares compounds with DNMT1 inh | inhibition, % at 10 µM | DNMT1 molecular beacon HinP1I cleavage, fluorescence | AID 602385 | 8% of 2,300 active;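 active means average inhibition of at least 30% in the single-concentration confirmation test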
# DNMT1 interf: shows spectral interference in the DNMT1 beacon assay | shares compounds with DNMT1 inh | DNMT1 molecular beacon spectral interference counterscreen, fluorescence 485/520 | activation (fluorescence interference), % at 10 µM | 1% of 2,300 active;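 active means activation of at least 30% at 10 µM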;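 further: DNMT1 catalytic domain with a HinP1I cleavage step and a FAM/dabcyl DNA beacon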
# Hits are given with their value; 0 = inactive; - = not tested or not shown.
SMILES,STEP block,CSN inh,Scp1 inh,DNMT1 inh,LMPTP block,SUMO1 PPI mod,DNMT1 confirm,DNMT1 interf,others
CC(C)(C)c1csc(NC(=O)c2ccc3nccnc3c2)n1,0,0,0,0,0,0,-,-,
O=C(O)C1=CCC=CC1C(=O)O (stereo not drawn),0,0,-,99,0,69,0,0,
CCCCn1c(N)c(N(C)C(=O)c2ccc(OCC3CCCO3)cc2)c(=O)[nH]c1=O (stereo not drawn),0,0,0,0,0,0,-,-,
CCCCC(=O)c1ccc(O)cc1,0,0,0,0,0,0,-,-,
Nc1ccc(Nc2ccccc2)c(S(=O)(=O)O)c1,97.3,0,82.7,97.3,70.3,58.2,0,0,
Cc1cc(OCC(=O)Nc2ccc(N3CCCC3)cc2)cc(C)c1Cl,0,0,0,71,0,0,0,0,
CC(=O)c1sc2nc(-c3ccco3)ccc2c1N,0,0,79,67,0,0,0,0,
CCN(CC)c1ccc2cc(C=O)c(=O)oc2c1,0,0,0,71,0,0,39,59,
Cc1csc2c(=O)sc(NC(=O)c3ccco3)nc12,0,0,0,0,0,0,-,-,
COc1ccc(C=NN=C2c3ccccc3-c3ccccc32)cc1OC,0,0,0,0,0,0,-,-,
Cc1ccccc1Nc1nc(=O)c2cc([N+](=O)[O-])ccc2s1,0,0,0,0,0,0,-,-,
COc1ccccc1N1CCN(C(=O)c2ccc3[nH]c4c(c3c2)CCCC4)CC1,0,0,0,0,0,0,-,-,
O=[N+]([O-])c1cc(/C=N/n2c(-c3ccncc3)n[nH]c2=S)ccc1Cl,0,0,0,55,0,0,0,0,
O=C(N/N=C/c1ccc([N+](=O)[O-])cc1)c1cc(-c2ccc3c(c2)OCO3)n[nH]1,0,0,0,50,0,0,0,0,
CCOc1nc(NC(=O)NC(=O)c2ccccc2)nc(-c2ccccc2)n1,0,0,0,73,0,0,0,0,
Cc1cc(OCC(=O)OCC(=O)N(Cc2ccccc2)C(C)(C)C)ccc1Cl,0,0,-,0,0,0,-,-,
Nc1nc(SCC(=O)N2N=C3/C(=C/c4ccco4)CCCC3C2c2ccco2)n[nH]1 (stereo not drawn),0,0,0,0,0,0,-,-,
CCOC(=O)/C=c1\s/c(=C\c2ccc(C#N)cc2)c(=O)n1CC(=O)NCc1ccco1,0,0,0,50,0,0,0,0,
COc1ccc(-n2nc3c(c2NC(=O)CCl)CSC3)cc1,0,0,0,0,0,0,-,-,
Cc1ccc(CSc2nnc(SCC(=O)N/N=C/C=C/c3ccco3)s2)cc1,0,0,0,52.5,0,0,0,0,
Cc1ccccc1NC(=O)COC(=O)c1ccc(CSc2ccc(Cl)cc2)cc1,0,0,0,52.1,0,0,0,0,
CCc1nnc(NC(=O)c2ccc(-c3ccc(Cl)cc3)o2)s1,0,0,0,68,0,0,0,0,
Cc1nc(-c2ccc(F)cc2)c(CC(=O)N(C)CC(=O)Nc2ccc(Cl)c(C(F)(F)F)c2)s1,0,0,0,0,0,0,-,-,
O=C(NCc1ccccn1)c1cccc(S(=O)(=O)N2CCc3ccccc32)c1,0,0,0,0,0,0,-,-,
Cc1ccc(-c2nnc(SCC(=O)Nc3sc(C)c(C)c3C#N)n2C)cc1,0,0,0,52.5,0,0,0,0,
SMILES,STEP block,CSN inh,Scp1 inh,DNMT1 inh,LMPTP block,SUMO1 PPI mod,DNMT1 confirm,DNMT1 interf,others
COc1ccc(OC)c(NC(=O)CC2Oc3ccccc3NC2=O)c1 (stereo not drawn),0,0,0,0,0,0,-,-,
Cc1cccc(NC(=O)CSCC(=O)Nc2ccccc2N2CCCCC2)c1,0,0,0,94,0,0,0,0,
COCCNc1nc(NCc2ccccc2OC)c2sccc2n1,0,0,-,0,0,0,-,-,
COc1ccc(/C=C(\C#N)C(=O)Nc2cc(C)c(Cl)cc2OC)cc1O,0,0,0,70,0,0,0,0,
CCOC(=O)C1(Cc2ccccc2)C(=O)Nc2ccccc21 (stereo not drawn),0,0,0,0,0,0,-,-,
COc1ccc(NC(=O)c2cc(-c3ccco3)nc3ccccc23)cc1S(=O)(=O)N1CCOCC1,0,0,85.0,63.5,0,0,0,0,
O=C(Oc1ccc2c(c1)OCO2)c1cc2c(s1)CCC2,0,0,65.3,100.2,52.3,0,0,0,
Cc1nc(S/C(=C/c2ccc(-c3ccc(Cl)cc3)o2)C(=O)O)n[nH]1,0,0,0,0,0,0,-,-,
CSc1nnc2c(n1)OC(c1ccccn1)N(C(C)=O)c1ccccc1-2 (stereo not drawn),0,0,0,0,0,0,-,-,
CCOc1ccc(-c2nn(-c3ccccc3)cc2/C=C2\SC(=S)N(Cc3ccco3)C2=O)cc1,0,0,0,0,0,0,-,-,
CCCN(CC(=O)Nc1ccccc1C)C(=O)c1ccc(=O)n(Cc2ccccc2)n1,0,0,0,0,0,0,-,-,
Nc1c(C(=O)Nc2ccc(Br)cc2)sc2nc(-c3ccco3)ccc12,0,0,0,0,0,0,-,-,
CC1CC(NC(=O)N(C)C)N(C)C(=O)N1 (stereo not drawn),0,0,0,66.3,0,0,0,0,
O=C(NC12CC3CC(CC(C3)C1)C2)OCCNC1CCCCC1,0,0,0,0,0,0,-,-,
O=C(CSCc1ccccc1Br)NC1CC1,0,0,0,81,0,0,0,0,
C=CCN(c1ccccc1C(=O)O)S(=O)(=O)c1ccc(C)cc1,0,0,0,0,0,0,-,-,
O=C(COC(=O)c1ccccc1O)Nc1ncc(Cl)cc1Cl,0,0,0,64.0,0,0,0,0,
COc1ccc(-c2nc(CCNC(=O)c3ccco3)cs2)cc1OC,0,0,0,83,0,0,0,0,
COc1ccc(C(=O)Oc2ccc(/C=N/NC(=O)c3ccccc3OC)cc2[N+](=O)[O-])cc1,0,0,0,0,0,0,-,-,
O=C1CN(C(=O)NCC(=O)N[C@H](Cc2ccccc2)C(=O)O)c2ccccc2N1,0,0,0,74,0,0,0,0,

# Assay outcomes: PubChem BioAssay, Sanford-Burnham Center for Chemical Genomics
